Compounds with a hit are over-represented: about 1.8% of the library has one in this group of screens.
M4 PAM = CHRM4 positive allosteric modulation; CHO-K1 hM4/Gqi5, Fluo-8 calcium fluorescence, ACh EC20; 0% = ACh EC20, 100% = maximal ACh; 0.4% of 360,000 active; AID 624126; P08173; activation, % at 3 µM;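 active means activation above its plate's cutoff, the mean activation of sample wells plus 3 SD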
M5 PAM = CHRM5 positive allosteric modulation. activation, % at 3 µM. 0.3% of 360,000 active. CHO-K1 hM5, Fluo-8 calcium, ACh EC20 PAM; 0% = ACh EC20, 100% = ACh EC100. AID 624038;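 active means activation above the run cutoff, the mean activation of all test compounds plus 3 SD, cut at about 18% in these data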
Target sequence (P08912 whole entry, looked up): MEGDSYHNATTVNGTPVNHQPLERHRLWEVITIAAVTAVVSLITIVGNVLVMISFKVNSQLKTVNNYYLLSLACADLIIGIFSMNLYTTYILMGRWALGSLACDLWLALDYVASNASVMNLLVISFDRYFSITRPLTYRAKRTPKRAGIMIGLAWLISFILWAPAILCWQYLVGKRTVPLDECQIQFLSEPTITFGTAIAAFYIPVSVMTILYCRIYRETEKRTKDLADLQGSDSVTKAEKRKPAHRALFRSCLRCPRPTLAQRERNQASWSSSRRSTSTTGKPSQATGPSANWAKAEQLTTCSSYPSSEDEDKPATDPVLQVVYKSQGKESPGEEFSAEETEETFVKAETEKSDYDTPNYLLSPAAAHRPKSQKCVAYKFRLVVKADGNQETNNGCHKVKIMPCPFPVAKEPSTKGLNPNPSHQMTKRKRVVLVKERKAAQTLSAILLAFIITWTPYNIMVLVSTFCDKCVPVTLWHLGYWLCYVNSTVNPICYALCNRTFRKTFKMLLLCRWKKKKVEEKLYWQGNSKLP
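Measured by: Fluo-8 calcium fluorescence; material: human M5 receptor in CHO-K1 cells; schedule: Post-acetylcholine fluorescence recording 140 s; benchmarks: low control EC20 acetylcholine (0%), high control EC100 acetylcholine (100%); read-out: Max/basal fluorescence ratio as % of EC20–EC100 ACh window; compound: single dose, 3 µM nominal final test concentration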
CHRM4 agonist = agonists of human muscarinic M4 receptor (CHRM4); activation, % at 3 µM; P08173; 0.14% of 360,000 active; CHO-K1 hM4/Gqi5, Fluo-8 calcium fluorescence; vehicle 0%, full acetylcholine response 100%;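 active means activation above the run mean over all test wells plus 3 SD, cut at about 32% in these data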;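 further: peak over basal fluorescence ratio per well then scaled between controls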
M5 ag = agonists of human muscarinic M5 receptor (CHRM5) | P08912 | CHO-K1 hM5 cells, Fluo-8 calcium fluorescence; 0% DMSO wells, 100% maximal acetylcholine response | activation, % at 3 µM | 0.19% of 360,000 active | AID 624037;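 active means activation above the run's mean over test compounds plus 3 SD, cut at about 23% in these data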;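 further: signal is peak over basal fluorescence ratio across the kinetic read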
M4 antag = blocks acetylcholine activation of human M4 receptor | P08173 | CHO-hM4 cells, ACh EC80, Fluo-8 calcium fluorescence | inhibition, % at 3 µM | 0.73% of 360,000 active;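 active means inhibition above its plate's cutoff, the mean inhibition of sample wells plus 3 SD, cut at about 27% in these data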
M5 antag = blocks acetylcholine activation of human M5 receptor. 0.59% of 360,000 active. inhibition, % at 3 µM. CHO-hM5 cells, Fluo-8 calcium fluorescence, ACh EC80. P08912;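 active means inhibition above a per-plate cutoff, the mean of that plate's test compounds plus 3 SD, cut at about 27% in these data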
Large screens that a line does not name were inactive.

CCNC(=O)CN(C1CCCCC1)S(C)(=O)=O	M4 PAM 22.3
N=C1N(/N=C/c2ccccc2)C(=Nc2ccccc2)C(=S)N1c1ccccc1	M4 antag 55
COCC(C)NC(=O)c1ccc(CN2CCc3ccccc3C2)cc1 (stereo not drawn)	M4 antag 28
COC(=O)C(/C=N/OCc1ccc([N+](=O)[O-])cc1)NC(=O)c1cccc(Cl)c1 (stereo not drawn)	M5 ag 34
CN(C)C(CNC(=O)C1CC(=O)N(c2cccc(C(F)(F)F)c2)C1)c1ccccc1 (stereo not drawn)	none
C[C@@]12C(=O)Nc3ccc(F)cc3C(=O)N1[C@H]1c3ccccc3OC[C@@H]1[C@@H]2c1ccccc1	M4 antag 89.1, M5 antag 56.8
O=C(NNc1ccc(F)cc1F)c1c(F)cccc1Cl	none
COc1cc2c(cc1NC(=O)CN1C(=O)NC3(CCc4ccccc43)C1=O)oc1ccccc12 (stereo not drawn)	M4 antag 38.4
CCc1ccc(NC(=O)CS(=O)CC(=O)Nc2ccc(F)cc2F)cc1 (stereo not drawn)	M4 PAM 31
COc1ccc(CCN2CC(C(=O)N(C)CCc3cn[nH]c3)CCC2=O)cc1 (stereo not drawn)	none
O=C(Nc1ccc(N2CCOCC2)cc1)c1csc([C@H]2C[C@H](O)[C@@H](CO)O2)n1	none
Cc1ccccc1CSc1nnc(-c2ccncc2)o1	none
C[C@H]1CN([C@@H](C)CO)C(=O)CCCn2nncc2CO[C@@H]1CN(C)S(=O)(=O)c1cn(C)cn1	none
CCc1nnc(NC(=O)CCC(=O)NC2CCCCCC2)s1	none
COc1ccccc1CNC(=O)Cn1nc(C)c([N+](=O)[O-])c1C	none
CCN(CC)CCN(Cc1cc2cc(C)ccc2[nH]c1=O)C(=S)Nc1ccccc1	M5 ag 52.1, M5 antag 45.6
CCCC(=O)Nc1nc2ccc(S(=O)(=O)N3CCCCC3)cc2s1	none
COc1ccc(NC(=O)CSC2=C(C#N)C(c3ccco3)C3=C(CCCC3=O)N2)c(OC)c1 (stereo not drawn)	M5 antag 42.1
COc1ccc(CN2CCC2(C)C(=O)NCCc2c[nH]c3ccccc23)c2ccccc12 (stereo not drawn)	none
CCc1ncc(CN2CCC(C(=O)Nc3ccc(-n4nc(C)cc4C)cc3)CC2)cn1	none
CC12CCC(=O)C=C1C(F)CC1C2C(O)CC2(C)C1CCC2(O)C(=O)CO (stereo not drawn)	none
COCCN(C(=O)COC(=O)c1ccccc1Oc1ccccc1)c1c(N)n(Cc2ccccc2)c(=O)[nH]c1=O	none
O=C(Cc1ccccc1)N1CCc2[nH]nc(-c3ccccc3)c2C1	M4 PAM 18
CCc1ccc2c(c1)Sc1ccccc1CC2N1CCN(C)CC1 (stereo not drawn)	M4 antag 33
CC(=O)Nc1cccc(C(=O)N2CCN(Cc3ccccc3)CC2)c1	M4 PAM 20.1
C=CC[C@@H](Cc1ccc(F)cc1)C(=O)OC[C@@H]1CCCN1C(=O)[C@@H](CC=C)CC(=O)N[C@H](CO)Cc1ccccc1	none
CN(C)CCC(=O)N1c2ccccc2Sc2ccc(C(F)(F)F)cc21	M4 antag 99, M5 antag 100
CN(C)CCC[C@]1(c2ccc(F)cc2)OCc2cc(C#N)ccc21	none
COc1ccc(-c2c(-c3ccc(O)cc3O)n[nH]c2C(F)(F)F)cc1	none
Nc1nc2ccccc2n1S(=O)(=O)c1ccc([N+](=O)[O-])cc1	none
Cc1ccc(NC(=O)Nc2cccc([N+](=O)[O-])c2)cc1F	M5 antag 28
CCOC(=O)C1CCCN(C(=S)Nc2ccc(C)cc2C)C1 (stereo not drawn)	M5 ag 35.6
C[C@H](CO)N1C[C@H](C)[C@H](CN(C)S(=O)(=O)c2cccs2)Oc2ccc(NC(=O)Nc3ccc4c(c3)OCO4)cc2CC1=O	M4 antag 41
COc1ccc(N(CC(=O)NCc2ccc(F)cc2)S(=O)(=O)c2c(C)n[nH]c2C)cc1	none
CCOC1=C2[C@@H](CN(S(=O)(=O)c3ccc(C)cc3)[C@H]2c2ccc(Cl)cc2)[C@H]2C(=O)N(c3ccccc3)C(=O)[C@H]2C1	none
CS(=O)(=O)N(CC(=O)NC1CC2CCC1C2)c1cccc(C(F)(F)F)c1 (stereo not drawn)	none

Source: PubChem BioAssay (The Scripps Research Institute Molecular Screening Center)
